Reference: article PMC12120116 (Scientific Reports, 2025)
Where “and” joins values, the source holds several entries; their conditions need not be identical. Equal entries are not always repeated. Entries after “also recorded” stand apart in the source; their conditions may differ.

Experiments:
[1] = system: A. franciscana larvae; assay: Pathway enrichment analysis; assay type: in vivo, Artemia franciscana; conditions: sublethal concentrations (LC10 at 48 h)
[2] = system: MCF-7 cell line; conditions: cited from earlier work
[3] = system: Artemia franciscana larvae; assay: Teratogenic effect; assay type: in vivo; conditions: for Body length: mean ± SEM
How it was run: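 Larvae came from cysts hatched 24 h in aerated ASW (pH ≅ 8.5, 28 °C). Thirty larvae were incubated in 1 mL of test-compound dilution (from DMSO stock, 0.17% DMSO, sonicated) at 25–26.5 °C for 24 h and 48 h. Ten larvae per tube had eye-to-tail length measured from images. A linear mixed-effects model (experiment as random effect) compared each treatment with time-matched ASW + 0.17% DMSO vehicle, with Dunnett adjustment.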

[4] = system: rodent models; conditions: cited from earlier work
[5] = system: A. franciscana larvae; assay: Untargeted LC-MS/MS metabolomics of larvae at sublethal concentrations; assay type: in vivo, Artemia franciscana
[6] = rodent models; cited from earlier work
[7] = system: A. franciscana larvae; assay: ChemRICH chemical similarity enrichment analysis of deregulated metabolites; assay type: in vivo, Artemia franciscana
[8] = system: Artemia franciscana larvae; assay: Acute toxicity assay; assay type: in vivo; conditions: for Mortality %: corrected, mean ± SEM; for LC1 (20% of the LC10): 20% of the LC10 at 24 h, sublethal concentration used for metabolomics; for LC10 (lethal concentration 10%): probit regression
[9] = Acute toxicity assay; assay type: in vivo, Artemia franciscana; conditions: Artemia franciscana, in vivo, pH 8.5
[10] = system: A. salina; conditions: 2500 mg/L (15 mM); ref 10 (Lestari et al. 2017); cited from earlier work
[11] = LC1 and LC10, 24 and 48 h, vs vehicle control

## CCCC(CCC)C(=O)Nc1ccccc1O [HO-AAVPA, N-(2-hydroxyphenyl)-2-propylpentanamide]
[1]
  Major deregulated / most impacted metabolic pathways: sphingolipid and glycerophospholipid metabolism; also recorded: glycerophospholipid and sphingolipid metabolism
[2]
  IC50: 0.476 mM
[3]; 0.10 mM (23.53 mg/L), 24 h
  Body length: 0.79 ± 0.011
[3]; 0.10 mM (23.53 mg/L), 48 h
  Body length: 0.82 ± 0.014
[3]; 0.18 mM (42.36 mg/L), 24 h
  Body length: 0.77 ± 0.007
[3]; 0.18 mM (42.36 mg/L), 48 h
  Body length: 0.78 ± 0.015
[3]; 0.32 mM (75.31 mg/L), 24 h
  Body length: 0.76 ± 0.01
[3]; 0.32 mM (75.31 mg/L), 48 h
  Body length: 0.83 ± 0.011
[3]; 0.56 mM (131.78 mg/L), 24 h
  Body length: 0.7 ± 0.014
[3]; 0.56 mM (131.78 mg/L), 48 h
  Body length: 0.69 ± 0.022
[3]; 1.00 mM (235.33 mg/L), 24 h
  Body length: 0.66 ± 0.018
[3]; 1.00 mM (235.33 mg/L), 48 h
  Body length: 0.58 ± 0.018
[3]; larvae length as morphological indicator
  Teratogenicity compared to VPA: lower teratogenicity; also recorded: lower teratogenic
[4]
  Toxicity compared to VPA: lower toxicity
[5]; [11]
  Abundance of L-glutamine, L-asparagine, dihydrothymine and dihydrouracil: did not produce any significant impact
  Abundance of L-serine and isobutyryl-L-carnitine: did not produce any significant impact
[5]; LC10
  Oxysterols (3beta,7alpha-dihydroxy-5-cholestenoate, 3b-hydroxy-5-cholenoic acid, 7-ketodeoxycholic acid, 4alpha-carboxy-5alpha-cholesta-8-en-3beta-ol): increased
[5]; both concentrations, only at 24 h
  Abundance of some triacylglycerides (TG): downregulated
[5]; most notable change, vs vehicle control
  Abundance of 7E,9E,11-Dodecatrienyl acetate: downregulation
[5]; vs vehicle control
  Abundance of mintsulfide, 3beta,7alpha-Dihydroxy-5-cholestenoate and 4alpha-Carboxy-5alpha-cholesta-8-en-3beta-ol: raised the abundance
[6]
  Bioavailability compared to VPA: higher bioavailability
[7]; LC1, 24 h
  Triacylglycerides cluster, abundance of metabolites: decreased
[7]; LC10, 24 h
  Triacylglycerides cluster, abundance of metabolites: increased
[7]; both concentrations, 48 h
  Glycerophosphocholines and glycerophosphoethanolamines clusters: mixed changes
[7]; fatty acid esters, LC1 and LC10, 24 and 48 h
  Malonyl carnitine: most sustained alterations
[8]; 0.18 mM (42.36 mg/L), 24 h
  Mortality %: 1.03 ± 1.15%
[8]; 0.18 mM (42.36 mg/L), 48 h
  Mortality %: 16.96 ± 6.69%
[8]; 0.32 mM (75.31 mg/L), 24 h
  Mortality %: 10.41 ± 5.92%
[8]; 0.32 mM (75.31 mg/L), 48 h
  Mortality %: 30.34 ± 15.25%
[8]; 0.56 mM (131.78 mg/L), 24 h
  Mortality %: 60.16 ± 18.53 %
[8]; 0.56 mM (131.78 mg/L), 48 h
  Mortality %: 77.3 ± 13.49 %
[8]; 1.00 mM (235.33 mg/L), 24 h
  Mortality %: 97.81 ± 1.1 %
[8]; 1.00 mM (235.33 mg/L), 48 h
  Mortality %: 100 ± 0 %
[8]
  LC1 (20% of the LC10): 0.04 mM
[8]; 48 h
  LC10 (lethal concentration 10%): 0.13 mM and 29.49 mg/L
[8]; acute toxicity, 24 and 48 h
  Toxicity compared to VPA: high toxicity; also recorded: higher toxic effects
[9]
  LC50 at 24 h: 450 µM and 106 µg/mL
  LC50 at 48 h: 320 µM and 75.8 µg/mL

## CCCC(CCC)C(=O)O [VPA, valproic acid]
[1]
  Major deregulated / most impacted metabolic pathways: alanine, aspartate, and glutamate metabolism
[3]; 3 mM (499 mg/L), 24 h
  Body length: 0.78 ± 0.008
[3]; 3 mM (499 mg/L), 48 h
  Body length: 0.8 ± 0.01
[3]; 5.4 mM (897 mg/L), 24 h
  Body length: 0.74 ± 0.012
[3]; 5.4 mM (897 mg/L), 48 h
  Body length: 0.77 ± 0.012
[3]; 9.6 mM (1595 mg/L), 24 h
  Body length: 0.69 ± 0.011
[3]; 9.6 mM (1595 mg/L), 48 h
  Body length: 0.68 ± 0.021
[3]; 16.8 mM (2792 mg/L), 24 h
  Body length: 0.67 ± 0.009
[3]; 16.8 mM (2792 mg/L), 48 h
  Body length: 0.66 ± 0.017
[3]; 30 mM (4986 mg/L), 24 h
  Body length: 0.67 ± 0.008
[3]; 30 mM (4986 mg/L), 48 h
  Body length: 0.64 ± 0.013
[3]; 54 mM (8974 mg/L), 24 h
  Body length: 0.61 ± 0.015
[3]; 54 mM (8974 mg/L), 48 h
  Body length: 0.57 ± 0.017
[3]; 96 mM (15,954 mg/L), 24 h
  Body length: 0.56 ± 0.011
[3]; 96 mM (15,954 mg/L), 48 h
  Body length: 0.54 ± 0.01
[3]; 168 mM (27,920 mg/L), 24 h
  Body length: 0.52 ± 0.014
[3]; 168 mM (27,920 mg/L), 48 h
  Body length: 0.5 ± 0.011
[10]
  Lethality: 100%
[7]; LC10, sustained up to 48 h
  Ceramide and glycerophosphoinositol clusters, abundance of metabolites: downregulates
[7]; especially LC1, 48 h
  Lipid abundance (glycerophospholipid subclasses, linoleic acid and derivatives): increases
[7]; lowest concentration (LC1)
  C2-C6 acylcarnitines (fatty acid esters cluster): positively impacts
[7]; most metabolites of the cluster
  Abundance of amino acids and their derivatives: upward trend
[8]; 3 mM (499 mg/L), 24 h
  Mortality %: 1.19 ± 3.15%
[8]; 3 mM (499 mg/L), 48 h
  Mortality %: 7.06 ± 3.61%
[8]; 5.4 mM (897 mg/L), 24 h
  Mortality %: 1.83 ± 3.66%
[8]; 5.4 mM (897 mg/L), 48 h
  Mortality %: 4.98 ± 4.86%
[8]; 9.6 mM (1595 mg/L), 24 h
  Mortality %: 10.08 ± 8.85%
[8]; 9.6 mM (1595 mg/L), 48 h
  Mortality %: 26.43 ± 8.52%
[8]; 16.8 mM (2792 mg/L), 24 h
  Mortality %: 11.11 ± 11.85%
[8]; 16.8 mM (2792 mg/L), 48 h
  Mortality %: 29.41 ± 11.96%
[8]; 30 mM (4986 mg/L), 24 h
  Mortality %: 35.05 ± 12.82%
[8]; 30 mM (4986 mg/L), 48 h
  Mortality %: 62.42 ± 14.69 %
[8]; 54 mM (8974 mg/L), 24 h
  Mortality %: 37.32 ± 15.84 %
[8]; 54 mM (8974 mg/L), 48 h
  Mortality %: 82.22 ± 9.04 %
[8]; 96 mM (15,954 mg/L), 24 h
  Mortality %: 70.18 ± 14.77 %
[8]; 96 mM (15,954 mg/L), 48 h
  Mortality %: 96.35 ± 2.13 %
[8]; 168 mM (27,920 mg/L), 24 h
  Mortality %: 98.85 ± 1.15 %
[8]; 168 mM (27,920 mg/L), 48 h
  Mortality %: 100 ± 0 %
[8]
  LC1 (20% of the LC10): 1.79 mM
[8]; 48 h
  Concentration at which 100% lethality was achieved: above 96 mM
  LC10 (lethal concentration 10%): 4.71 mM and 783.1 mg/L
[9]
  LC50: > 1000 µg/mL
  LC50 at 24 h: 41.1 mM
  LC50 at 48 h: 18.7 mM
